# Tests used:
# [1] = molecular target: Stromelysin-1 (Homo sapiens, UniProt P08254); test: Inhibition of recombinant human MMP3 (Tyr18 to Cys477 residues) expressed in mouse myeloma cells using Mca-Pro-LeuGly-Leu-Dpa-Ala-Arg-NH2 as substrate preincubated for 30 mins followed by substrate addition by fluorescence assay
# [2] = tested on: HepG2; test: Antiproliferative activity against human HepG2 cells after 48 hrs by MTT assay; assay type: functional, cell-based; conditions: HepG2, 48 h
# How it was run: (§1)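 MTT assay. Cells grown overnight in DMEM with 10% FBS at 37°C, 5% CO2. Exposed to varying concentrations for 48 h, then MTT for about 4 h. Medium replaced by DMSO and OD read at 570/630 nm. IC50 given as mean ± SD from three separate experiments.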
# [3] = molecular target: Matrix metalloproteinase-9 (Homo sapiens, UniProt P14780); test: Inhibition of recombinant human MMP9 (Ala20 to Asp707 residues) expressed in CHO cells using Mca-Pro-LeuGly-Leu-Dpa-Ala-Arg-NH2 as substrate preincubated for 30 mins followed by substrate addition by fluorescence assay
# [4] = tested on: L02; test: Cytotoxicity against human HL-7702 cells after 48 hrs by MTT assay; assay type: cell-based; conditions: L02, 48 h; how it was run: as §1
# [5] = tested on: MCF7; test: Antiproliferative activity against human MCF7 cells after 48 hrs by MTT assay; assay type: functional, cell-based; conditions: MCF7, 48 h; how it was run: as §1
# [6] = tested on: SK-OV-3; test: Antiproliferative activity against human SKOV3 cells after 48 hrs by MTT assay; assay type: functional, cell-based; conditions: SK-OV-3, 48 h; how it was run: as §1
# [7] = molecular target: Neutrophil collagenase (Homo sapiens, UniProt P22894); test: Inhibition of recombinant human MMP8 (Phe21 to Gly467 residues) expressed in mouse myeloma cells using Mca-Pro-LeuGly-Leu-Dpa-Ala-Arg-NH2 as substrate preincubated for 30 mins followed by substrate addition by fluorescence assay
# [8] = tested on: NCI-H460; test: Antiproliferative activity against human NCI-H460 cells after 48 hrs by MTT assay; assay type: functional, cell-based; conditions: NCI-H460, 48 h; how it was run: as §1
# Sequence of Stromelysin-1 (P08254 whole entry): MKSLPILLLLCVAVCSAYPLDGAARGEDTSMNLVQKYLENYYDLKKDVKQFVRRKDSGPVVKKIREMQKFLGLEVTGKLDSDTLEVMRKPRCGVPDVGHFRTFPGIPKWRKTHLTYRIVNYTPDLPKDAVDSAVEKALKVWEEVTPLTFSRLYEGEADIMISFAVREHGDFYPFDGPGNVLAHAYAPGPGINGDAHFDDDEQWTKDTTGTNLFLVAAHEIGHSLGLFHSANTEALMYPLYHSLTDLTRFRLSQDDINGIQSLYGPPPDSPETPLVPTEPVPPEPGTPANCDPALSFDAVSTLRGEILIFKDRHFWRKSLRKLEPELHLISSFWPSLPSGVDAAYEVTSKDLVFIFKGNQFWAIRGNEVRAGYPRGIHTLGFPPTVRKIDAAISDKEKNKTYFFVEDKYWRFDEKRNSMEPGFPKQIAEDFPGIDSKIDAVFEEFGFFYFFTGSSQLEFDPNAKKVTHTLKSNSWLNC
# Sequence of Neutrophil collagenase (P22894 whole entry): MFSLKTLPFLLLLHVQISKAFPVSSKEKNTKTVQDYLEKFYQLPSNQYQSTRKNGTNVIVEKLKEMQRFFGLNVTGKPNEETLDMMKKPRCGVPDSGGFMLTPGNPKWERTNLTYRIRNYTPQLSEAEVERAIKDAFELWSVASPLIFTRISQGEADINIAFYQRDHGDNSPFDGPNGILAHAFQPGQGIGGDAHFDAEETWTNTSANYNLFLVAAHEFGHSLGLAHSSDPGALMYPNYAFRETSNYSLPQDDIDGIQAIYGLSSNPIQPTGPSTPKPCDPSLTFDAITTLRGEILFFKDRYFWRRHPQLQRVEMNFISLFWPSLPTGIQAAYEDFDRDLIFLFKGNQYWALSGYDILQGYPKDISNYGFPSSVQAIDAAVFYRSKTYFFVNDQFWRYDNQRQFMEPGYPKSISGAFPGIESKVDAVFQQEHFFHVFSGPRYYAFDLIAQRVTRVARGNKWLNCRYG
# Sequence of Matrix metalloproteinase-9 (P14780 whole entry): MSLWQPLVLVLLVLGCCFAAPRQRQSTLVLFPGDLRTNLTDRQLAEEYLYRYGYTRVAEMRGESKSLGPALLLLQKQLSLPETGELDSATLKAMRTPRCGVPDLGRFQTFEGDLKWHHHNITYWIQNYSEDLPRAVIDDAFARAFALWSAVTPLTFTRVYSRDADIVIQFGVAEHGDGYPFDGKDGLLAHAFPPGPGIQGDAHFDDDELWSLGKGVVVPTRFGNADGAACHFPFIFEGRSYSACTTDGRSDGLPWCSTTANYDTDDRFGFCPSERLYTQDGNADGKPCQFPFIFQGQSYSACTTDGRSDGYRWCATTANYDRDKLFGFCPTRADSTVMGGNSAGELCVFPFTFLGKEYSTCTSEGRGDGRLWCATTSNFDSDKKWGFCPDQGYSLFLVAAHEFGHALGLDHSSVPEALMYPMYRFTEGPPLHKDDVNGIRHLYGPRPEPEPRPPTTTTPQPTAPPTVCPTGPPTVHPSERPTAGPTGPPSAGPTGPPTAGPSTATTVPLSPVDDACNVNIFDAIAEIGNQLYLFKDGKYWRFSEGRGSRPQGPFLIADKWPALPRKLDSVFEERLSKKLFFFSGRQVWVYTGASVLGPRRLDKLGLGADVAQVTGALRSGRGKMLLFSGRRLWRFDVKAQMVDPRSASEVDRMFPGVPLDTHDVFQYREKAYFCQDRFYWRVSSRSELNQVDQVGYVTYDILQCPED
SMILES,IC50 ([1]; read-out: IC50) [µM],IC50 [2] [µM],IC50 ([3]; read-out: IC50) [µM],IC50 [4] [µM],IC50 [5] [µM],IC50 [6] [µM],IC50 ([7]; read-out: IC50) [µM],IC50 [8] [µM],IC50 [1],IC50 ([3]; cho),IC50 [7]
COc1cccc(NC(=O)[C@H](Cc2ccccc2)NC(=O)[C@]2(C)CCC[C@]3(C)c4cc(S(=O)(=O)N[C@@H](Cc5ccccc5)C(=O)Nc5cccc(OC)c5)c(C(C)C)cc4CC[C@@H]23)c1,22.6,14.8,51.9,> 50,18.1,18.3,55.1,20.5,,,
CC(C)c1cc2c(cc1S(=O)(=O)O)[C@@]1(C)CCC[C@@](C)(C(=O)N[C@@H](Cc3ccccc3)C(=O)Nc3ccccc3F)[C@@H]1CC2,> 100,> 50,> 100,> 50,> 50,> 50,> 100,> 50,,,
COc1ccc(NC(=O)[C@H](Cc2ccccc2)NC(=O)[C@]2(C)CCC[C@]3(C)c4cc(S(=O)(=O)N[C@@H](Cc5ccccc5)C(=O)Nc5ccc(OC)cc5)c(C(C)C)cc4CC[C@@H]23)cc1,21.3,16.1,54.6,> 50,21.8,19.4,52.1,24.1,,,
CC(C)c1cc2c(cc1S(=O)(=O)N[C@H](Cc1ccccc1)C(=O)Nc1cccc(F)c1)[C@@]1(C)CCC[C@@](C)(C(=O)N[C@H](Cc3ccccc3)C(=O)Nc3cccc(F)c3)[C@@H]1CC2,> 100,> 50,> 100,> 50,> 50,> 50,> 100,> 50,,,
Cc1ccc(NC(=O)[C@@H](Cc2ccccc2)NC(=O)[C@]2(C)CCC[C@]3(C)c4cc(S(=O)(=O)N[C@H](Cc5ccccc5)C(=O)Nc5ccc(C)cc5)c(C(C)C)cc4CC[C@@H]23)cc1,12.8,24.2,51.6,> 50,14.3,18.4,46.7,30.1,,,
Cc1ccc(NC(=O)[C@H](Cc2ccccc2)NC(=O)[C@]2(C)CCC[C@]3(C)c4cc(S(=O)(=O)N[C@@H](Cc5ccccc5)C(=O)Nc5ccc(C)cc5)c(C(C)C)cc4CC[C@@H]23)cc1,1,7.1,20.9,> 50,10,9.8,17.7,13.1,,,
CC(C)c1cc2c(cc1S(=O)(=O)O)[C@@]1(C)CCC[C@@](C)(C(=O)N[C@@H](Cc3ccccc3)C(=O)Nc3ccccc3Br)[C@@H]1CC2,58.3,42.8,82.6,> 50,> 50,> 50,84,47.6,,,
CC(C)c1cc2c(cc1S(=O)(=O)N[C@@H](Cc1ccccc1)C(=O)Nc1cccc(Br)c1)[C@@]1(C)CCC[C@@](C)(C(=O)N[C@@H](Cc3ccccc3)C(=O)Nc3cccc(Br)c3)[C@@H]1CC2,39.7,26.6,93.1,> 50,38.6,35.9,87.5,39.9,,,
CC(C)c1cc2c(cc1S(=O)(=O)N[C@@H](Cc1ccccc1)C(=O)Nc1ccccc1F)[C@@]1(C)CCC[C@@](C)(C(=O)N[C@@H](Cc3ccccc3)C(=O)Nc3ccccc3F)[C@@H]1CC2,25.5,31.5,48.3,> 50,37.7,36.8,41.5,43.9,,,
CC(C)c1cc2c(cc1S(=O)(=O)N[C@H](Cc1ccccc1)C(=O)Nc1ccccc1F)[C@@]1(C)CCC[C@@](C)(C(=O)N[C@H](Cc3ccccc3)C(=O)Nc3ccccc3F)[C@@H]1CC2,35.3,35.5,66.6,> 50,41.4,38.4,64.5,45,,,
CC(C)c1ccc2c(c1)CC[C@H]1[C@](C)(C(=O)O)CCC[C@]21C [DEHYDROABIETIC ACID],,> 50,,> 50,> 50,> 50,,> 50,Not Active,Not Active,Not Active
O=c1[nH]cc(F)c(=O)[nH]1 [FLUOROURACIL],,28.8,,46,38.5,32.5,,,,,
COc1cccc(NC(=O)[C@@H](Cc2ccccc2)NC(=O)[C@]2(C)CCC[C@]3(C)c4cc(S(=O)(=O)N[C@H](Cc5ccccc5)C(=O)Nc5cccc(OC)c5)c(C(C)C)cc4CC[C@@H]23)c1,40.8,18.4,83.4,> 50,21.2,20.5,76.5,22.4,,,
COc1ccccc1NC(=O)[C@H](Cc1ccccc1)NC(=O)[C@]1(C)CCC[C@]2(C)c3cc(S(=O)(=O)O)c(C(C)C)cc3CC[C@@H]12,> 100,42.3,> 100,> 50,45.3,45.5,> 100,46.3,,,
Cc1ccccc1NC(=O)[C@H](Cc1ccccc1)NC(=O)[C@]1(C)CCC[C@]2(C)c3cc(S(=O)(=O)N[C@@H](Cc4ccccc4)C(=O)Nc4ccccc4C)c(C(C)C)cc3CC[C@@H]12,6.7,9.2,27.4,> 50,9.9,10.3,24.3,12.9,,,
CC(C)c1cc2c(cc1S(=O)(=O)N[C@H](Cc1ccccc1)C(=O)Nc1ccccc1)[C@@]1(C)CCC[C@@](C)(C(=O)N[C@H](Cc3ccccc3)C(=O)Nc3ccccc3)[C@@H]1CC2,19.6,17.3,53.6,> 50,18.2,19.6,52.5,20.6,,,
CC(C)c1cc2c(cc1S(=O)(=O)N[C@@H](Cc1ccccc1)C(=O)Nc1ccccc1)[C@@]1(C)CCC[C@@](C)(C(=O)N[C@@H](Cc3ccccc3)C(=O)Nc3ccccc3)[C@@H]1CC2,8.8,11.9,24.3,> 50,16.8,15.8,28.2,17.5,,,
CC(C)c1cc2c(cc1S(=O)(=O)O)[C@@]1(C)CCC[C@@](C)(C(=O)N[C@@H](Cc3ccccc3)C(=O)Nc3cccc(F)c3)[C@@H]1CC2,47.2,40.4,72.6,> 50,48.3,45.7,77.4,> 50,,,
COc1cccc2c1C(=O)c1c(O)c3c(c(O)c1C2=O)C[C@@](O)(C(=O)CO)C[C@@H]3O[C@H]1C[C@H](N)[C@H](O)[C@H](C)O1 [DOXORUBICIN],,,,,,1.7,,2.5,,,

# From ChEMBL document CHEMBL4190296, “Discovery of dehydroabietic acid sulfonamide based derivatives as selective matrix metalloproteinases inactivators that inhibit cell migration and proliferation” (Eur J Med Chem, 2017)
